Screening data deposited in PubChem BioAssay by several laboratories.
HKDC1 inhibitor: HKDC1 hexokinase inhibitors, primary screen, biochemical, fluorescence, uHTS. Q2TB90. recombinant HKDC1, G6PDH/diaphorase resazurin coupled fluorescence. inhibition, % at 20 µM. hit rate 0.16% among 340,000;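 active = inhibition above about 35% when tested at 20 µM, limit read from the data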;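 also: plate controls were DMSO wells with enzyme for no effect and DMSO wells lacking enzyme for full effect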
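Material – in-house recombinant HK5 (HKDC1) enzyme · Quantity – HKDC1 at 5 µg/mL · Buffer or medium – pH 8.0 Tris buffer with 10 mM MgCl2 · Reagent – glucose with 1 mM ATP · Dosing – single 20 µM dose · Times – reaction time 90 min, room temperature, protected from light · Technique – resorufin fluorescence at 613 nm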
PfGluPho inh: PfG6PD enzyme inhibitors, primary screen, biochemical, fluorescence intensity, uHTS; inhibition, % at 20 µM; AID 504690, 2011; PfGluPho enzyme, NADPH resazurin-diaphorase fluorescence; hit rate 0.78% among 350,000; glucose-6-phosphate dehydrogenase-6-phosphogluconolactonase (Plasmodium falciparum 3D7);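 active = inhibition reaching at least a set limit at 20 µM in the primary screen, cut at about 59% in these data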;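 also: 0% = DMSO wells with substrate and 100% = DMSO wells lacking glucose-6-phosphate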
APOBEC3A inh: APOBEC3A ssDNA deaminase inhibitors, primary screen, selectivity assay for APOBEC3G inhibitor project, biochemical, FAM/TAMRA oligo cleavage fluorescence; inhibition, % at 20 µM; recombinant A3A, FAM/TAMRA ssDNA deamination fluorescence; DNA dC->dU-editing enzyme APOBEC-3A (Homo sapiens), P31941; AID 493011, 2011; hit rate 0.41% among 330,000;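 active = at least 40% inhibition at 20 µM here, with at most 30% in a related deaminase screen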;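 also: plate controls were A3A with DMSO for no effect and wells lacking A3A enzyme for full effect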
Target sequence (P31941 whole entry, looked up): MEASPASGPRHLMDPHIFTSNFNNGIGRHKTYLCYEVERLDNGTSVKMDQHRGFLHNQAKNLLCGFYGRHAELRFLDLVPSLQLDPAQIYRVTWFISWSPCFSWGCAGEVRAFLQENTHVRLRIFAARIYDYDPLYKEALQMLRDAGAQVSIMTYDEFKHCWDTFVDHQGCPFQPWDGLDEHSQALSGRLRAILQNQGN
UBC9 SUMO inh: inhibitors of in vitro SUMOylation cascade, primary screen, biochemical, HTRF, uHTS; SUMO-conjugating enzyme UBC9 (Homo sapiens), P63279; HTRF SUMOylation assay, SAE1/SAE2 + UBC9; inhibition, % at 35 µM; hit rate 0.36% among 290,000; in the data active = inhibition above about 50%, passing the limit was not always enough
Target sequence (P63279 whole entry, looked up): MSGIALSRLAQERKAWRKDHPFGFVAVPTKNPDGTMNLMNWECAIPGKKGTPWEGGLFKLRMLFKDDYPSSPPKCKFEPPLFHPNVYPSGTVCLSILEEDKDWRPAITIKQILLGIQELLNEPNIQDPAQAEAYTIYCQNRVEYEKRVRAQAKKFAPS
PfM18AAP inh: PfM18AAP inhibitors, malaria aminopeptidase, primary screen, biochemical, QFRET, recombinant enzyme. M18 aspartyl aminopeptidase (Plasmodium falciparum 3D7). inhibition, % at 7.35 µM. H-Glu-NHMec fluorogenic cleavage. hit rate 1.2% among 290,000;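 active = inhibition above the campaign mean inhibition over all tested compounds plus 3 SD, cut at about 28% in these data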;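 also: 0% = plate median of test compound wells and 100% = 2 mM ZnCl2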
A3G deaminase: APOBEC3G DNA deaminase inhibitors, primary screen, biochemical, fluorescence, single-stranded DNA substrate, uHTS; hit rate 0.28% among 330,000; AID 493012, 2011; inhibition, % at 20 µM; recombinant A3G, ssDNA deamination FAM/TAMRA fluorescence;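 active = inhibition of at least 40% at 20 µM, with no more than 30% in the related APOBEC3A deaminase screen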;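 also: plate controls were DMSO wells with A3G for no effect and wells lacking A3G enzyme for full effect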
Target sequence (Q9HC16 whole entry, looked up): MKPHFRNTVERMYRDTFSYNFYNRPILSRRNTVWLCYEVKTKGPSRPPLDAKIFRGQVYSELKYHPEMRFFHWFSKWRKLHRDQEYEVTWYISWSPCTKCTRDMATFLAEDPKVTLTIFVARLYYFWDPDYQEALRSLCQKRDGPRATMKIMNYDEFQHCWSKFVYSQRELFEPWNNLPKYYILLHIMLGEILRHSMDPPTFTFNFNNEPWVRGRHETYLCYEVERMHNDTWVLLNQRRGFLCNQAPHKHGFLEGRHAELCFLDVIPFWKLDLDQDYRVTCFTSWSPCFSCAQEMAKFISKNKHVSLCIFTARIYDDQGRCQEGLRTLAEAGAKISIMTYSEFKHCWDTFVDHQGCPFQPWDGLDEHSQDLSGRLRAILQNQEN
PfG6PD confirm: PfG6PD inhibitors, hit retest, confirmation, biochemical, fluorescence intensity, single concentration | shares compounds with PfGluPho inh | recombinant PfGluPho, NADPH-diaphorase-resazurin fluorescence | inhibition, % at 20 µM | hit rate 34% among 2,400 | AID 504753, 2011;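 active = inhibition of at least 50% at 20 µM in any single replicate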;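 also: 0% = DMSO with substrate and 100% = DMSO lacking glucose-6-phosphate substrate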
Diaph ctr 10uM: diaphorase inhibitors and chemical oxidizers, confirmation, counter-screen for P. falciparum G6PD inhibitor project, biochemical, fluorescence intensity, 10 µM NADPH | shares compounds with PfGluPho inh | diaphorase-coupled resazurin reduction, NADPH 10 uM | inhibition, % at 20 µM | hit rate 39% among 820;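 active = average inhibition reaching 50% or more with the compound at 20 µM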;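 also: resorufin red fluorescence formed as diaphorase reduces resazurin using NADPH; 0% = DMSO with enzyme and 100% = DMSO without enzyme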
Diaphorase 30uM: diaphorase inhibitors and chemical oxidizers, confirmation, counter-screen for P. falciparum G6PD inhibitor project, biochemical, fluorescence intensity, 30 µM NADPH; shares compounds with PfGluPho inh; Diaphorase/resazurin coupled assay, resorufin fluorescence; inhibition, % at 20 µM; hit rate 29% among 820; AID 504863, 2011;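 active = inhibition averaging 50% or more, tested at 20 µM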;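 also: 0% = DMSO with enzyme and 100% = DMSO wells lacking diaphorase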
The depositor's hits bear a star; . = not tested or not shown. Hits are enriched below; roughly 2.4% of the tested compounds scored in any of these assays.

SMILES | HKDC1 inhibitor | PfGluPho inh | APOBEC3A inh | UBC9 SUMO inh | PfM18AAP inh | A3G deaminase | PfG6PD confirm | others
O=C(CCc1ccc(S(=O)(=O)N2CCOCC2)cc1)N/N=C/c1ccc(O)c(O)c1O | 23 | 68* | 35 | 20 | 12 | 9 | 60* | Diaph ctr 10uM=33;Diaphorase 30uM=43
O=C(Nc1ccccc1)C1CC(=O)N(Cc2ccccc2)C1 (stereo unspecified) | -3 | -4 | 20 | 2 | -8 | 1 | .
CN1/C(=C/C(=O)C2CCC2)Sc2ccccc21 | -5 | 36 | -8 | 27 | 5 | -4 | .
CCOC(=O)c1c(-c2cccc3ccccc23)csc1NC(=O)C1C2CCC(O2)C1C(=O)O (stereo unspecified) | -3 | -21 | 4 | 24 | -6 | 1 | .
S=C(Nc1ccc(Cl)cc1)Nc1cccc2cnccc12 | 7 | 75* | -2 | 99 | 14 | -9 | -8
CN(Cc1ccccc1)C(=O)c1cc2ccccc2o1 | -12 | 1 | -1 | 24 | -12 | 7 | .
COc1cccc(C(=O)Nc2nnc(S(=O)(=O)N(C)Cc3ccccc3)s2)c1 | 10 | 88* | -3 | . | 2 | -7 | 77* | Diaph ctr 10uM=62*;Diaphorase 30uM=39
Cc1ccc(O)c(N)c1 | 0 | 44 | -3 | . | . | -6 | .
COc1cc(CNc2ccc(N3CCCC3)cc2)cc(Cl)c1OC | 16 | 75* | 0 | -9 | 11 | 8 | 76* | Diaph ctr 10uM=8;Diaphorase 30uM=14
CC(C)c1ccc(NC(=O)c2cccc(Br)c2)cc1 | -4 | 68* | -3 | -9 | 0 | -7 | 2
COc1ccc(CN(C)S(=O)(=O)c2nnc(NC(=O)c3cccc(OC)c3)s2)cc1 | 11 | 96* | -3 | 15 | 3 | -4 | 62* | Diaph ctr 10uM=56*;Diaphorase 30uM=60*
Cc1ccc(C2CC(=O)NC(SCCC(C)C)=C2C#N)cc1 (stereo unspecified) | -6 | 42 | -5 | 19 | -5 | -8 | .
O=C(Nc1ccccc1)c1cc2ccccc2s1 | -2 | 71* | . | . | . | . | 15
CCn1c(SCC(=O)c2c(N)n(C3CC3)c(=O)[nH]c2=O)nnc1-c1ccccc1OC | -7 | 28 | 8 | . | . | -6 | .
COc1ccccc1/C=N/NC(=O)c1c(-c2ccccc2)noc1C | 7 | 87* | 1 | 4 | 10 | -2 | 66* | Diaph ctr 10uM=84*;Diaphorase 30uM=64*
CCN=C1S/C(=C\c2cn(CC(=O)NCCOC)c3ccccc23)C(=O)N1CC | 2 | 1 | 0 | 4 | -12 | 1 | .
O=Cc1cccn1Cc1ccc(Cl)cc1Cl | 17 | 24 | -1 | 6 | -6 | -8 | .
O=C(NC1CCCC1)C1CCCN(S(=O)(=O)c2ccc(F)cc2)C1 (stereo unspecified) | 4 | 16 | 3 | 10 | -8 | 19 | .
O=C(COc1ccccc1F)OCC(=O)c1ccc([N+](=O)[O-])cc1 | -5 | 88* | -6 | . | . | -9 | 52* | Diaph ctr 10uM=19;Diaphorase 30uM=-1
CCN(CC)c1ccc(N)cc1S(=O)(=O)Nc1ccc(OC)cc1 | -4 | 13 | 0 | 18 | -21 | -8 | .
Cc1cc(-n2c(C)cc(C(=O)COc3ccccc3[N+](=O)[O-])c2C)no1 | 1 | 10 | -3 | 16 | 9 | -12 | .
N#CC1=C2SCN(c3ccccc3)CN2C(=O)CC1c1ccccc1Cl (stereo unspecified) | 6 | 74* | -1 | -8 | 21 | 57* | 13
CN1CCN(C(=O)/C(=C/c2ccc(N(C)C)cc2)NC(=O)c2ccccc2)CC1 | -3 | 11 | -2 | 6 | 3 | -8 | .
Cc1cc(C(=O)N2CCN(S(=O)(=O)c3ccccc3C#N)CC2)c(C)o1 | -6 | -5 | 0 | . | . | -7 | .
CCCNC(=O)CCc1c(C)nc2nc(-c3cc(OC)cc(OC)c3)nn2c1C | 1 | 11 | 5 | -6 | 10 | 1 | .
SMILES | HKDC1 inhibitor | PfGluPho inh | APOBEC3A inh | UBC9 SUMO inh | PfM18AAP inh | A3G deaminase | PfG6PD confirm | others
Cc1ccc(-c2c(C(=O)N/N=C/c3ccsc3)nnn2-c2nonc2N)cc1 | 1 | 82* | 0 | 6 | 1 | 0 | 54* | Diaph ctr 10uM=46;Diaphorase 30uM=47
COc1cccc(N2[C@@H](CC(=O)O)c3ccccc3S2(=O)=O)c1 | -1 | -4 | -4 | . | . | -7 | .
O=c1ccn(-c2cccc(C(F)(F)F)c2)nc1-c1ccn(-c2ccccc2F)n1 | -1 | 104* | 1 | -18 | 5 | -5 | 102* | Diaph ctr 10uM=97*;Diaphorase 30uM=78*
Cc1cc(C)c(SSc2nnnn2-c2ccccc2)c(C)c1 | . | 113* | . | . | . | . | 40
CC1=CC(=NOC(=O)c2cccc([N+](=O)[O-])c2)C=C(C)C1=O | 3 | 59 | 2 | -1 | 3 | -4 | .
COc1ccc(Cl)cc1NC(=O)CN(C)C(=O)Cc1ccc2c(c1)CCC2 | 4 | 84* | -1 | 8 | -14 | -2 | 57* | Diaph ctr 10uM=53*;Diaphorase 30uM=52*
Nc1ccccc1N=c1ssnc1Cl | -3 | 59 | . | 6 | 21 | . | .
Cc1ccc(/C=[N+](\[O-])c2ccc(N(C)C)cc2)c2nsnc12 | 2 | 64* | 0 | -18 | 31* | -1 | 1
Cc1ccccc1OCc1nc2ccc(S(=O)(=O)N3CCOCC3)cc2[nH]1 | -16 | 64* | 4 | -11 | -19 | 34 | 28
COc1ccc2c(ccc[n+]2CC(=O)c2ccc(C)cc2)c1 | 6 | -4 | 9 | 3 | 2 | 1 | .
COC(=O)CNc1n[nH]c(=S)[nH]c1=O | -8 | -9 | -1 | -37 | 5 | -3 | .
O=C(N/N=C/c1ccc(Cl)cc1Cl)c1ccc(-n2cnnn2)cc1 | -5 | 8 | 3 | . | . | -8 | .
Cc1ccc(C(=O)COC(=O)c2c(C)cc(=O)oc2C)cc1[N+](=O)[O-] | 9 | 67* | -4 | 10 | -5 | -8 | -13
CN(C)CC1CCC/C(=C/c2ccc(Cl)cc2)C1=O (stereo unspecified) | 31 | 60* | . | . | . | . | 21
O=C(CCCOc1ccc(Cl)cc1Cl)N/N=C/c1ccccc1 | -1 | 119* | 2 | 9 | 9 | -8 | 86* | Diaph ctr 10uM=88*;Diaphorase 30uM=71*
COc1ccc(Nc2nnc(SCc3cc(=O)n4ccsc4n3)s2)cc1 | 15 | 82* | 9 | 22 | 10 | 2 | 47
